Data set [1] in a line: (§1) Inhibition of Mycobacterium tuberculosis GyrA/GyrB using relaxed pBR322 as substrate after 30 mins by DNA supercoiling assay.
The subject of data set [2] is Mycobacterium tuberculosis. Put plainly: Antimycobacterial activity against Mycobacterium tuberculosis H37Rv after 7 days by microplate alamar blue assay. It counts as functional. The note with it: 168 h. The procedure, abridged:
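M. tuberculosis H37Rv inoculum taken from fresh LJ medium, resuspended in 7H9-S (7H9 broth, 0.1% casitone, 0.5% glycerol, OADC), adjusted to McFarland No. 1 and diluted 1:20. Two-fold serial dilutions were tested over a range of 25 to 0.78. Plates were incubated 7 days at 37 °C, then alamar blue was added and incubated overnight. Blue-to-pink colour change read as growth; MIC determined.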

The nature of data set [3]: Cytotoxicity against mouse RAW264.7 cells at 100 uM after 48 hrs by MTT assay. It counts as cell-based. To be noted: read-out: INH. The procedure, abridged:
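Cells seeded at 5 × 10⁵ per well with test compound at a range of concentrations. Incubated 48 h at 37 °C under 5% CO₂/[…]. MTT reagent (10 mg mL⁻¹ stock) added about 4 h before the end. Plate centrifuged, supernatant removed and formazan dissolved in DMSO. Absorbance read at 560 nm against a blank. Triplicate wells per concentration.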
For orientation: Tetrazolium assays rely on reduction of a dye to a coloured formazan, in cell work by metabolically active cells.

Data set [4] can be described thus: Selectivity index, ratio of CC50 for mouse RAW264.7 cells to MIC for Mycobacterium tuberculosis H37Rv. To be noted: read-out: Selectivity Index. It counts as toxicity. The procedure, abridged:
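Ratio of CC50 to MABA MIC against H37Rv. […] MTT was added 4 h before the end, formazan was dissolved in DMSO and absorbance read at 560 nm. Each concentration was run in triplicate.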

Data set [5] concerns Mycobacterium tuberculosis. Put plainly: Inhibition of Mycobacterium tuberculosis GyrA/GyrB using relaxed pBR322 as substrate at 0.97 uM after 30 mins by DNA supercoiling assay. An outline of the steps:
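Gyrase supercoiling reaction: GyrA/GyrB heterotetramer (1 U), relaxed pBR322, 1 mM ATP, HEPES-KOH pH 7.9 buffer, 30 min at 37 °C. Compounds were tested in a series of 250, 62.5, 15.6, 3.9 and 0.97. Products were resolved on 1% agarose with ethidium staining, and inhibition was quantified relative to control.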

For data set [6], the system named is Mycobacterium tuberculosis. The data set is described as §1.

The structures appear in SMILES notation. ≈ marks a conversion by molar mass, not a printed value. Bounds are passed on as bounds.

As usually defined, the IC50 is the midpoint of a concentration-inhibition curve. Read a low IC50 as inhibition by little substance. What is called MIC is the lowest concentration found to suppress growth. High values mean a less susceptible organism, low ones a more susceptible organism. Usually inhibition stands for the drop in the measured response relative to a control, in per cent. In turn, `O=C(Nc1ccc([N+](=O)[O-])cc1)NC1CCN(CCn2c(=O)ccc3ncc(F)cc32)CC1` showed an IC50 in data set [1] of 250 nM. Moreover, it took 3.77 µM (≈ 1.71 µg/mL) to inhibit growth in data set [2] (MIC). Also, the cytotoxicity at 48 h, 100 µM in data set [3] is 38.6%. The selectivity ratio in data set [4] is over 26.5. Moreover, the inhibition in data set [5] is over 70%.
As to `O=C(Nc1ccc(Cl)cc1)NC1CCN(CCn2c(=O)ccc3ncc(F)cc32)CC1`, in data set [1], the IC50 was found to be 300 nM. In addition, it took 1.29 µM (≈ 0.573 µg/mL) to inhibit growth in data set [2] (MIC). The cytotoxicity at 48 h, 100 µM in data set [3] amounted to 25.7%. In addition, the selectivity ratio in data set [4] was over 77.5. Also, the inhibition in data set [5] is over 69%.
Consider `COc1cnc2ccc(=O)n(CCN3CCC(NC(=O)Nc4ccc(F)cc4)CC3)c2c1`, for which half-maximal inhibition in data set [1] (IC50) required 78 nM. In addition, the inhibition result was “Dose-dependent effect” in data set [6] and over 82% in data set [5]. The compound also returned an MIC in data set [2] of 0.62 µM (≈ 0.272 µg/mL). For the same compound, in data set [3], the cytotoxicity at 48 h, 100 µM was determined as 31.5%. Further, the selectivity ratio in data set [4] was over 161.
As to `COc1cnc2ccc(=O)n(CCN3CCC(NC(=O)Nc4ccc(Cl)cc4)CC3)c2c1`, in data set [1], the IC50 was determined as 92 nM. Moreover, the MIC in data set [2] was 1.85 µM (≈ 0.844 µg/mL). The cytotoxicity at 48 h, 100 µM in data set [3] amounted to 28.5%. Also, the selectivity ratio in data set [4] is over 54. The inhibition in data set [5] is over 83%.
Regarding `Cc1ccc(NC(=O)NC2CCN(CCn3c(=O)ccc4ncc(F)cc43)CC2)cc1`, in data set [1], the IC50 came out at 670 nM. Moreover, the MIC in data set [2] stood at 1.84 µM (≈ 0.779 µg/mL). In addition, the cytotoxicity at 48 h, 100 µM in data set [3] was determined as 29.5%. In addition, the selectivity ratio in data set [4] was over 54.3. Besides, in data set [5], the inhibition was over 73%.
For `COc1ccc(NC(=O)NC2CCN(CCn3c(=O)ccc4ncc(OC)cc43)CC2)cc1`, in data set [1], the IC50 came to 200 nM. Further, the MIC in data set [2] came out at 3.78 µM (≈ 1.71 µg/mL). The cytotoxicity at 48 h, 100 µM in data set [3] stood at 29.4%. The selectivity ratio in data set [4] was over 26.4. In addition, in data set [5], the inhibition was over 86%.
`COc1cnc2ccc(=O)n(CCN3CCC(NC(=O)Nc4ccc(C(C)=O)cc4)CC3)c2c1` gave an IC50 in data set [1] of 11600 nM. Also, in data set [2], it took 6.6 µM (≈ 3.06 µg/mL) to inhibit growth (MIC). Further, the cytotoxicity at 48 h, 100 µM in data set [3] is 39.5%. In data set [4], the selectivity ratio is over 15.2. For the same compound, in data set [5], the inhibition is over 85%.
In data set [1], `COc1ccc(NC(=O)NC2CCN(CCn3c(=O)ccc4ncc(F)cc43)CC2)cc1` returned an IC50 of 2200 nM. The compound further showed an MIC in data set [2] of 3.23 µM (≈ 1.42 µg/mL). The cytotoxicity at 48 h, 100 µM in data set [3] was found to be 25.5%. In addition, the selectivity ratio in data set [4] was over 30.9. In addition, in data set [5], the inhibition is over 72%.
Taken in the same sequence, the figures for `COc1ccc(CNC(=S)NC2CCN(CCn3c(=O)ccc4ncc(OC)cc43)CC2)cc1` were 3200 nM, 13 µM (≈ 6.25 µg/mL), 19.4%, over 7.71 and over 96%.
As for `COc1ccc(CNC(=S)NC2CCN(CCn3c(=O)ccc4ncc(F)cc43)CC2)cc1`, the 50% inhibitory concentration (IC50) in data set [1] amounted to 400 nM. Moreover, the MIC in data set [2] was 1.66 µM (≈ 0.78 µg/mL). Besides, the cytotoxicity at 48 h, 100 µM in data set [3] is 41.3%. The selectivity ratio in data set [4] is over 60.2. This compound showed an inhibition in data set [5] of over 90%.
In turn, `O=C(NCc1ccc(Cl)cc1)NC1CCN(CCn2c(=O)ccc3ncc(F)cc32)CC1` came in with an IC50 in data set [1] of 2900 nM. In data set [2], this compound showed an MIC of 3.7 µM (≈ 1.69 µg/mL). The cytotoxicity at 48 h, 100 µM in data set [3] is 42.7%. The selectivity ratio in data set [4] was over 27. For the same compound, the inhibition in data set [5] is over 92%.

For the origin of these results see ChEMBL document CHEMBL3351599, “Extending the N-linked aminopiperidine class to the mycobacterial gyrase domain: pharmacophore mapping from known antibacterial leads” (Eur J Med Chem, 2014).
